According to article PMC2962933 (Biochemistry, 2010):
Read-outs that look alike come from different tables or passages of the source.

Key:
[1] = target: T1, HsY430A mutant of Hs-SAHH (Homo sapiens, UniProt P23526, Y430A); assay: cofactor content of isolated and reconstituted mutant enzyme; assay type: binding
T1 sequence (P23526 1-432 Y430A): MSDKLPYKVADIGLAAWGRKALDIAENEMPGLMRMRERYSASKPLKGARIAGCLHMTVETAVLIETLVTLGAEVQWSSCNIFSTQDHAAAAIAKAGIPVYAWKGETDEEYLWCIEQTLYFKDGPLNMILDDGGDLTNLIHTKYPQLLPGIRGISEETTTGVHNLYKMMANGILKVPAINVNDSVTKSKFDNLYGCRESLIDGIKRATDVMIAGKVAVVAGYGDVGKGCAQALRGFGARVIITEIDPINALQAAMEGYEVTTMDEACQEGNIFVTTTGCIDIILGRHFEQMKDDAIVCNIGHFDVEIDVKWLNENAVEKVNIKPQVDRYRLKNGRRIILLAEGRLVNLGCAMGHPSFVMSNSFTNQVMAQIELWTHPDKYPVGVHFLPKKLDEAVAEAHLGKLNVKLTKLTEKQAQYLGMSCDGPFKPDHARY

[2] = tested on: TcK431A mutant of Tc-SAHH; assay: cofactor content of isolated and reconstituted mutant enzyme; assay type: binding, Trypanosoma cruzi
Outline: (§1)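 Apo-enzyme preparation: mutants expressed in E. coli were precipitated three times with 80% (v/v) acid ammonium sulfate plus 2–5 mM DTT (pH 2.92, 3.12, then 7.2). Pellets were redissolved in 50 mM phosphate pH 7.2 with 1 mM EDTA. Apo protein (10 mg/mL) was incubated with 1 mM NAD+ or NADH for 12 h at 4 °C, then purified by Superdex 200 gel filtration.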

[3] = tested on: TcY435A mutant of Tc-SAHH; assay: as above; assay type: binding, Trypanosoma cruzi
Outline: as §1

[4] = target: T1, HsY430A mutant of Hs-SAHH; assay: association kinetics of NAD^+ with apo-enzyme; assay type: binding
[5] = target: TcY435A mutant of Tc-SAHH; assay: association kinetics of NAD^+ with apo-enzyme; assay type: binding, Trypanosoma cruzi; settings: 23 °C, pH 7.4
[6] = target: T1, HsY430A mutant of Hs-SAHH; assay: dissociation of NAD^+; assay type: binding
[7] = tested on: TcY435A mutant of Tc-SAHH; assay: dissociation of NAD^+; assay type: binding, Trypanosoma cruzi
[8] = target: Hs-SAHH; settings: 23 °C, pH 7.4, cited from earlier work
[9] = target: Tc-SAHH; settings: 23 °C, pH 7.4, cited from earlier work
[10] = tested on: Hs-SAHH; settings: cited from earlier work
[11] = tested on: Tc-SAHH; settings: cited from earlier work
[12] = target: K431A mutant of Trypanosoma cruzi S-adenosylhomocysteine hydrolase (TcK431A) (Trypanosoma cruzi); assay: SEC
[13] = target: Y435A mutant of Trypanosoma cruzi S-adenosylhomocysteine hydrolase (TcY435A) (Trypanosoma cruzi); assay: SEC
[14] = target: the molecule itself; assay: SEC
[15] = enzyme as isolated from the expression system, fluorescence
[16] = binding to non-functional sites of apo-SAHH
[17] = read-out: Kf, binding to fully functional sites of holo-SAHH
[18] = read-out: Ko, binding to fully functional sites of apo-SAHH
[19] = Table 2 (23 °C, pH 7.4), value is 10^6 x koff
[20] = enzyme as isolated from the expression system, HPLC

NC(=O)C1=CN([C@@H]2O[C@H](COP(=O)(O)OP(=O)(O)OC[C@H]3O[C@@H](n4cnc5c(N)ncnc54)[C@H](O)[C@@H]3O)[C@@H](O)[C@H]2O)C=CC1 [NADH, β-nicotinamide adenine dinucleotide, reduced form]
occupancy after reconstitution of apo-enzyme with NADH ([1]; 1 mM NADH, 12 h, 4 °C, fluorescence): 94 ± 1% | active-site occupancy by NADH [1, 15]: 86 ± 5% | occupancy after reconstitution of apo-enzyme with NADH ([2]; attempted reconstitution): no detectable occupancy | active-site occupancy by NADH [2, 15]: 1.30 ± 0.03% | occupancy after reconstitution of apo-enzyme with NADH ([3]; attempted reconstitution): no detectable occupancy | active-site occupancy by NADH [3, 15]: 90 ± 1%

NC(=O)C1=CN([C@@H]2O[C@H](COP(=O)(O)OP(=O)(O)OC[C@H]3O[C@@H](n4cnc5c(N)ncnc54)[C@H](O)[C@@H]3O)[C@@H](O)[C@H]2O)C=CC1 [NAD^+, β-nicotinamide adenine dinucleotide]
Kd, koff/(ka/Ka) ([4]; 23 °C, pH 7.4): 0.75 ± 0.095 µM | Ka ([4]; 23 °C, pH 7.4, binding to non-functional sites of apo-SAHH): 17 ± 2 µM | n (Hill coefficient for Ko) ([4]; 23 °C, pH 7.4, fast-binding sites): 0.9 ± 0.1 | 10^−3kon ([4]; 23 °C, pH 7.4, value is 10^−3 x kon): 0.54 ± 0.04 M^−1s^−1 | decrease of the on-rate, mutant vs wild type ([4]; HsY430A vs Hs-SAHH): 4 fold | Kd ([4]; read-out: Kd, koff/kon, 23 °C, pH 7.4): 0.784 ± 0.064 µM | Kd ([4]; read-out: Kf, 23 °C, pH 7.4, binding to fully functional sites of holo-SAHH): 2 ± 0.3 µM | Kd ([4]; read-out: Ko, 23 °C, pH 7.4, binding to fully functional sites of apo-SAHH): 432 ± 93 µM | Kd, koff/(ka/Ka) [5]: 1000 ± 300 µM | kon [5]: 18 ± 2 M⁻¹ s⁻¹ | ka/Ka ([5]; binding and transformation of apo-sites to holo-sites): 29 ± 9 M⁻¹ s⁻¹ | Ka [5, 16]: 0.39 ± 0.04 mM | ka ([5]; transformation of non-functional apo-sites to functional holo-sites): 11 ± 0.4 s⁻¹ | Kd ([5]; read-out: Kd, koff/kon): 1600 ± 200 µM | Kd [5, 17]: 200 ± 30 µM | Kd [5, 18]: 2600 ± 1000 µM | koff ([6]; 30 °C, pH 7.4): 4.2 ± 0.1 × 10^−4 s^−1 | 10^6koff [6, 19]: 420 ± 10 s^−1 | koff ([7]; 24 °C, pH 7.4): 2.8 ± 0.2 × 10^−2 s^−1 | 10^3koff ([7]; Table 2 (23 °C, pH 7.4), value is 10^3 x koff): 28 ± 2 s^−1 | active-site occupancy by NAD^+ [1, 20]: 30 ± 5% | occupancy after reconstitution of apo-enzyme with NAD^+ ([2]; attempted reconstitution): no detectable occupancy | occupancy after reconstitution of apo-enzyme with NAD^+ ([3]; attempted reconstitution): no detectable occupancy | active-site occupancy by NAD^+ [3, 20]: 18 ± 1% | Ka [8, 16]: 19 ± 8 µM | Kd, koff/(ka/Ka) [8]: 0.007 ± 0.003 µM | 10^−3kon ([8]; value is 10^−3 x kon): 1.9 ± 0.04 M^−1s^−1 | Kd ([8]; read-out: Kd, koff/kon): 0.01 ± 0.002 µM | Kd [8, 17]: 1.4 ± 0.3 µM | Kd [8, 18]: 33 ± 4 µM | Ka [9, 16]: 3.8 ± 0.6 µM | Kd, koff/(ka/Ka) [9]: 0.069 ± 0.018 µM | 10^−3kon ([9]; value is 10^−3 x kon): 0.68 ± 0.02 M^−1s^−1 | Kd ([9]; read-out: Kd, koff/kon): 0.161 ± 0.03 µM | Kd [9, 17]: 1.8 ± 0.4 µM | Kd [9, 18]: 38 ± 9 µM | koff ([10]; 30 °C, pH 7.4, wild-type enzyme): 1.9 ± 0.3 × 10^−5 s^−1 | 10^6koff [10, 19]: 19 ± 3 s^−1 | koff ([11]; 24 °C, pH 7.4, wild-type enzyme): 1.1 ± 0.2 × 10^−4 s^−1 | 10^6koff [11, 19]: 110 ± 20 s^−1

K431A mutant of Trypanosoma cruzi S-adenosylhomocysteine hydrolase (TcK431A) (enzyme)
stoichiometry N [12]: 4

Y435A mutant of Trypanosoma cruzi S-adenosylhomocysteine hydrolase (TcY435A) (enzyme)
stoichiometry N [13]: 4

B1: Y430A mutant of human S-adenosylhomocysteine hydrolase (HsY430A) (enzyme)
chain: MSDKLPYKVADIGLAAWGRKALDIAENEMPGLMRMRERYSASKPLKGARIAGCLHMTVETAVLIETLVTLGAEVQWSSCNIFSTQDHAAAAIAKAGIPVYAWKGETDEEYLWCIEQTLYFKDGPLNMILDDGGDLTNLIHTKYPQLLPGIRGISEETTTGVHNLYKMMANGILKVPAINVNDSVTKSKFDNLYGCRESLIDGIKRATDVMIAGKVAVVAGYGDVGKGCAQALRGFGARVIITEIDPINALQAAMEGYEVTTMDEACQEGNIFVTTTGCIDIILGRHFEQMKDDAIVCNIGHFDVEIDVKWLNENAVEKVNIKPQVDRYRLKNGRRIILLAEGRLVNLGCAMGHPSFVMSNSFTNQVMAQIELWTHPDKYPVGVHFLPKKLDEAVAEAHLGKLNVKLTKLTEKQAQYLGMSCDGPFKPDHARY
stoichiometry N [14]: 4
